Measured values reported in ChEMBL document CHEMBL4706643 (J Med Chem, 2021).
The source made the active and inactive calls. The calls are words filed in the database; no cut-off is given here.

How the values were obtained:
Hepatitis B virus [1] = experiment: (§1) Antiviral activity against HBV infected in human HepG2-NTCP cells assessed as reduction in HBV cccDNA levels cells inoculated with virus for 4 hrs at room temperature and 37 degree C for 24 hrs followed inoculum changed with PMM medium for every 2 days until day 5 post infection by DIG-labelled probe based southern blot analysis; type: functional, organism-based; settings: time 28.0 hrs
Outline: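 HepG2-NTCP cells infected with compound added together with HBV inoculum; DNA harvested day 5 post infection by modified Hirt extraction. Southern blot on 1.2% agarose, UV cross-linked, hybridised at 50 °C overnight with DIG-labelled full-length genotype D HBV genomic probe; chemiluminescent detection; 3.2, 2.1 and 1.7 kb HBV fragments as markers.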

[2] = Cmax in C57BL/6 mouse at 10 mg/kg, ip; type: ADME, organism-based; parameters: route intraperitoneal, dose 10 mg/kg; settings: in vivo
Outline: (§2)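 Male C57BL/6 mice (n = 3), single dose IV 5 mg/kg, IP 10 mg/kg or PO 10 mg/kg in DMSO:cremophor:0.9% NaCl 5:5:90; plasma parameters reported as means.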

[3] = Half life in C57BL/6 mouse at 10 mg/kg, ip; type: ADME, organism-based; settings: in vivo; outline: as §2
[4] = Intrinsic clearance in human liver microsomes at 1 uM preincubated for 5 mins followed by NADPH addition and measured upto 60 mins by LC-MS analysis; type: ADME, Microsome; settings: read-out: CLH
Outline: (§3)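 Human or mouse liver microsomes, final 1 mg/mL in 0.05 M phosphate buffer pH 7.4; compound final 1 μM, preincubated 37 °C 5 min, started with 1 mM NADPH; sampled at 0, 5, 15, 30, 60 min, methanol quench, −20 °C 1 h, centrifuged, supernatant by LC–MS.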

Hepatitis B virus [5] = experiment: Antiviral activity against HBV infected in primary human hepatocytes; type: functional, organism-based; settings: Hepatocyte
[6] = Bioavailability in C57BL/6 mouse at 10 mg/kg, ip; type: ADME, organism-based; settings: in vivo; outline: as §2
Hepatitis B virus [7] = experiment: Antiviral activity against HBV infected in human HepG2-NTCP cells assessed as reduction in HBV viral transcription at 10 uM treated 3 days post infection by northern blot analysis; type: functional, organism-based; settings: time 3.0 day
Outline: (§4)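 Infected HepG2-NTCP cells given compound either with the HBV inoculum or at dpi 3–5; RNA extracted with TRIzol, run on 1.0% agarose–formaldehyde/MOPS gel. Northern blot as for Southern, probed with DIG-labelled full-length HBV genome plus DIG-labelled GAPDH probe.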

Hepatitis B virus [8] = experiment: as §1, with “viral transcription at 10 uM” for “cccDNA levels”, “GAPDH” for “probe”, “northern” for “southern”; type: functional, organism-based; settings: time 28.0 hrs; outline: as §4
[9] = Intrinsic clearance in mouse liver microsomes at 1 uM preincubated for 5 mins followed by NADPH addition and measured upto 60 mins by LC-MS analysis; type: ADME, Microsome; settings: read-out: CLH; outline: as §3
[10] = target: T1, Ileal sodium/bile acid cotransporter (Homo sapiens, UniProt Q12908); experiment: Inhibition of human ASBT
T1 sequence (Q12908 whole entry): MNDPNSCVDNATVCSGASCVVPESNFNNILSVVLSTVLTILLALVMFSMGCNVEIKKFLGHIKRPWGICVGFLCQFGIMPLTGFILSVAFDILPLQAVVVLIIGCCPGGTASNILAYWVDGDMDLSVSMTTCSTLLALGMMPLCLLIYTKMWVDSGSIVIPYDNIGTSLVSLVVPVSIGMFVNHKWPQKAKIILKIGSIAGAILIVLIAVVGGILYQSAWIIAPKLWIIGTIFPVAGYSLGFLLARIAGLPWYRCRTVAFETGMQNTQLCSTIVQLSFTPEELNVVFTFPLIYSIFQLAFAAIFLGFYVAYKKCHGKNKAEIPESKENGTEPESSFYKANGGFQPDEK

Hepatitis delta virus = experiment: Antiviral activity against HDV infected in human HepG2-NTCP cells assessed as reduction in HDV delta Ag measured 5 days post infection by DAPI staining based immunofluorescence assay relative to control; type: functional, cell-based; settings: time 5.0 day
Outline: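 HepG2-NTCP cells infected with HDV in presence of compound; delta antigen stained at dpi 5 with FITC-labelled anti-delta antibody, nuclei with DAPI; high-content imaging and image analysis give infection ratio relative to DMSO control.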

[11] = AUC (0 to infinity) in C57BL/6 mouse at 10 mg/kg, po; type: ADME, organism-based; parameters: route oral, time infinity, dose 10 mg/kg; settings: in vivo
Outline: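 Male C57BL/6 mice, n = 3, dosed IV at 5 mg/kg, IP at 10 mg/kg or by oral gavage (PO) at 10 mg/kg. All doses formulated in DMSO:cremophor:0.9% NaCl = 5:5:90. AUC from time zero to infinity (h*ng/mL) was derived from plasma drug levels and is reported as the mean of the males.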

[12] = Tmax in C57BL/6 mouse at 10 mg/kg, ip; type: ADME, organism-based; settings: in vivo; outline: as §2
[13] = Half life in C57BL/6 mouse at 10 mg/kg, po; type: ADME, organism-based; settings: in vivo; outline: as §2
[14] = target: T2, Solute carrier organic anion transporter family member 1B1 (Homo sapiens, UniProt Q9Y6L6); experiment: Inhibition of OATP1B1 (unknown origin) mediated [3H]-estrone sulfate uptake expressed in human HepG2 cells; type: cell-based
T2 sequence (Q9Y6L6 whole entry): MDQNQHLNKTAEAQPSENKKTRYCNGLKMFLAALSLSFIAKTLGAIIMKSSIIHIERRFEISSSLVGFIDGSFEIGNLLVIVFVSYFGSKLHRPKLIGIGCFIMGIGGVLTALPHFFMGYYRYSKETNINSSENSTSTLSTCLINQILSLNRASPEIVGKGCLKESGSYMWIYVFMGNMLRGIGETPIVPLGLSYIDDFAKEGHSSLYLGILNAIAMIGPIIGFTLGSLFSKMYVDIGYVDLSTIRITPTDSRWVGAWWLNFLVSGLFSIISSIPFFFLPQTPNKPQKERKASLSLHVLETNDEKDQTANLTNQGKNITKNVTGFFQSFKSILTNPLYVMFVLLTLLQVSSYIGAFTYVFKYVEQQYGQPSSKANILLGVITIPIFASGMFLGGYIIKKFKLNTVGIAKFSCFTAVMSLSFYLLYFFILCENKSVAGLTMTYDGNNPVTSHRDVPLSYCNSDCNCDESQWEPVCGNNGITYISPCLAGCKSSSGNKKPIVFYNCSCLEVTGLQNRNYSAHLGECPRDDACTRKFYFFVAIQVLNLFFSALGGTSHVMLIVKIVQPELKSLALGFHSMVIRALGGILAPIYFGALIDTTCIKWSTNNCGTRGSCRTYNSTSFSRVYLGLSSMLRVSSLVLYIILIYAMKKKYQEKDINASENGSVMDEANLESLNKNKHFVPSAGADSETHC

[15] = Intrinsic clearance in rat liver microsomes at 1 uM preincubated for 5 mins followed by NADPH addition and measured upto 60 mins by LC-MS analysis; type: ADME, Microsome; settings: time 65 min, read-out: CLH

## CC[C@@H]1NC(=O)[C@H]([C@@H]2O[C@@H](Sc3cccc(OCc4ccccc4)c3)C[C@H]2C)N(C)C(=O)[C@H](C(C)C)N(C)C(=O)[C@H](CC(C)C)N(C)C(=O)[C@H](CC(C)C)N(C)C(=O)[C@@H](C)NC(=O)[C@H](C)NC(=O)[C@H](CC(C)C)N(C)C(=O)[C@H](C(C)C)NC(=O)[C@H](CC(C)C)N(C)C(=O)CN(C)C1=O
Hepatitis B virus [1]
  Activity: Dose-dependent effect
[2]
  Cmax: 12400 ng/mL
[3]
  half-life: 5.68 h
[4]
  microsomal CLint at 1 µM: 8 µL/min/mg
Hepatitis B virus [5]
  IC50: 59 nM
[6]
  bioavailability: 110%
Hepatitis B virus [7]
  Activity: inactive
Hepatitis B virus [8]
  Activity: Active
[9]
  microsomal CLint at 1 µM: 4.1 µL/min/mg
[10]
  inhibition (INH): Not Active
Hepatitis delta virus
  Activity: Dose-dependent effect
[11]
  AUC(0-inf): 14500 ng·h/mL
[12]
  Tmax: 2 h
[13]
  half-life: 5.65 h
[14]
  IC50: 2270 nM
[15]
  microsomal CLint at 1 µM: 2.2 µL/min/mg
